Experimental data published in PMC9392492 (International Journal of Nanomedicine, 2022).

Experiments:
Type in all cases: in vivo
[1] = test system: hot-plate nociception in mice; test: Hot plate test; conditions: RJ-III 0.2 mg/kg, aspirin 300 mg/kg
Summary of the method: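 Baseline latency (paw lick or jump) on a 53 ± 0.5°C plate was taken three times, 15 min apart. Mice under 5 s or over 30 s were excluded. Fasted ICR mice (n = 10) then received free or SLN-formulated test compound (0.20 mg/kg), aspirin or saline, all i.g. Latency was re-measured at 15 and 45 min, with a 30 s cutoff.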

[2] = test system: acetic acid-induced writhing in mice; test: Acetic acid writhing test; conditions: i.g.; RJ-III 0.10 mg/kg, aspirin 200 mg/kg
Summary of the method: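 Fasted ICR mice (18–22 g, both sexes), n = 10 per group, received free or SLN-formulated test compound (0.10 mg/kg), aspirin (200 mg/kg) or 0.9% saline, all i.g. Then 0.8% acetic acid (10 mL/kg, i.p.) was injected at 15 or 45 min post-dose, in two separate experiments. Abdominal contortions and hind-paw extensions were counted for 30 min.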

[3] = test system: formalin-induced nociception in mice; test: Formalin test; conditions: formalin 15 min after i.g. administration; RJ-III 0.10 mg/kg, aspirin 200 mg/kg
Summary of the method: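 Fasted ICR mice, n = 10 per group, were dosed i.g. with free or SLN-formulated test compound (0.10 mg/kg), aspirin (200 mg/kg) or saline. Then 25 μL of 2.5% formalin was injected s.c. into the left hind paw at 15 or 45 min post-dose, in separate experiments. Licking/biting time (s) was scored at 0–5 min (phase I) and 15–30 min (phase II).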

**Q.** How did the “latency time compared to pretreatment” value ([1]; 15 min after i.g. administration) turn out when `CC(=O)Oc1ccccc1C(=O)O` [aspirin] was run?
**A.** Its value is “increased the latency time”.

**Q.** What about the “antinociception relative to pretreatment” value ([1]; 45 min after i.g. administration) of the same compound?
**A.** The value was “no significant analgesic effect”.

**Q.** What about the “change in number of writhes between 15 and 45 min” value [2] of the same compound?
**A.** Its value is “statistically increases”.

**Q.** And the “phase I response (licking time) vs normal saline” value [3]?
**A.** Its value is “no effects”.

**Q.** And the “phase II response (licking time) vs normal saline” value [3]?
**A.** The value was “suppressed behavioral responses”.
